Each structure is given as a SMILES string. The source made the active and inactive calls.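 Rule for the calls: active = a dose-dependent boost of the low-dose acetylcholine calcium response, with potency and top response fitted; inactive = the rest.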

Chain of Muscarinic acetylcholine receptor M4 (Homo sapiens) (P08173 whole entry, looked up): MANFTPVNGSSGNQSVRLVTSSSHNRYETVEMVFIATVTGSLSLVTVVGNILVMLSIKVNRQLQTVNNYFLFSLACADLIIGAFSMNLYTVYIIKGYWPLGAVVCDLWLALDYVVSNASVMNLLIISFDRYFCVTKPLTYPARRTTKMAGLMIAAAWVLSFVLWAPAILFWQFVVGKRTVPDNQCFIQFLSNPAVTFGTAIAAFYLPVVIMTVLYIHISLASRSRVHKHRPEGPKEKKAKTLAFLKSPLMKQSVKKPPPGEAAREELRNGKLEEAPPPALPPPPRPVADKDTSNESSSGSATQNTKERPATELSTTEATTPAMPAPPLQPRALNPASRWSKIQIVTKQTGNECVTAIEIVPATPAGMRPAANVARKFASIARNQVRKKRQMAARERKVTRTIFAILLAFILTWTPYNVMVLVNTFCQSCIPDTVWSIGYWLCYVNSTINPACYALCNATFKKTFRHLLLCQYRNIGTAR

The first experiment has as its target Muscarinic acetylcholine receptor M4 (Homo sapiens) (UniProt P08173). Kind of experiment: potentiation of ACh response at M4 – CHO hM4/Gqi5 cells, calcium mobilization, SAR follow-up (AID 588743). The settings on record: PAM with EC20 ACh. The gist of the method:
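Material – CHO cells stably co-expressing human M4 receptor and chimeric Gqi5 · Schedule – 144 s compound preincubation, 37 °C · Measured by – calcium mobilization fluorescence, cells loaded with 2.3 µM Fluo-4 AM · Measure – EC50 by four-parameter logistic fit, signal as percent ACh maximum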
In general, EC50 refers to the midpoint of the concentration-response curve. In the case of `Cc1nc2sc(C(=O)NCCc3ccccn3)c(N)c2c(C)c1Cl`, the EC50 was 686 nM.

`Cc1nc2sc(C(=O)NC3COC3)c(N)c2c(C)c1Cl`: the 50% effective concentration (EC50) is 906 nM. The same measure, in the same setting: with `Cc1nc2sc(C(=O)NC3CCCCC3)c(N)c2c(C)c1Cl` the figure was 188 nM; with `Cc1nc2sc(C(=O)NCc3ccnnc3)c(N)c2c(C)c1Cl`, 222 nM. The same measure, in the same setting: with `Cc1nc2sc(C(=O)NCc3ccccc3)c(N)c2c(C)c1Cl` the figure was 133 nM; with `Cc1nc2sc(C(=O)NC(C)C)c(N)c2c(C)c1Cl`, 183 nM. For the compound `Cc1nc2sc(C(=O)NCc3ccc(C(F)(F)F)cc3)c(N)c2c(C)c1Cl`, the EC50 is 1140 nM. Consider `Cc1nc2sc(C(=O)NC3CC3)c(N)c2c(C)c1Cl`, for which the EC50 was 20.8 nM. Same read-out and setting: with `COCCCNC(=O)c1sc2nc(C)c(Cl)c(C)c2c1N` the figure was 425 nM; with `COc1ccc(CNC(=O)c2sc3nc(C)c(Cl)c(C)c3c2N)cc1`, 89.1 nM.

As to `Cc1nc2sc(C(=O)NC3CCOCC3)c(N)c2c(C)c1Cl`, the EC50 was 220 nM. In the case of `Cc1nc2sc(C(=O)NC(C)c3ccncc3)c(N)c2c(C)c1Cl` (configuration not stated), the EC50 is 600 nM.

Turning to `Cc1nc2sc(C(=O)NCc3ccncn3)c(N)c2c(C)c1Cl`, the EC50 is 173 nM.

With `Cc1nc2sc(C(=O)NC(C)c3ccccn3)c(N)c2c(C)c1Cl` (configuration not stated), the EC50 was 1410 nM. The same measure, in the same setting: with `Cc1nc2sc(C(=O)NCCC3CCCN3C)c(N)c2c(C)c1Cl` (configuration not stated) the figure was 596 nM. On to `Cc1nc2sc(C(=O)NCc3cnccn3)c(N)c2c(C)c1Cl`, for which the EC50 was 250 nM. Same read-out and setting: under `Cc1nc2sc(C(=O)NC(C)c3cccnc3)c(N)c2c(C)c1Cl` (configuration not stated) stands 601 nM; under `Cc1nc2sc(C(=O)NCc3ccccn3)c(N)c2c(C)c1Cl`, 293 nM. Same read-out and setting: with `Cc1nc2sc(C(=O)NCCc3ccncc3)c(N)c2c(C)c1Cl` the figure was 211 nM; with `Cc1nc2sc(C(=O)NC(C)(C)C)c(N)c2c(C)c1Cl`, 372 nM; with `Cc1nc2sc(C(=O)NCc3cccnc3)c(N)c2c(C)c1Cl`, 328 nM. As to `Cc1nc2sc(C(=O)NCc3cccc(F)c3F)c(N)c2c(C)c1Cl`, the half-maximal effective concentration (EC50) is 120 nM. As for `Cc1nc2sc(C(=O)NC3CCOC3)c(N)c2c(C)c1Cl` (configuration not stated), the EC50 is 28.7 nM. The same measure, in the same setting: under `Cc1ccc(CNC(=O)c2sc3nc(C)c(Cl)c(C)c3c2N)cc1` stands 132 nM; under `Cc1nc2sc(C(=O)NCc3ccncc3)c(N)c2c(C)c1Cl`, 37.2 nM; under `Cc1nc2sc(C(=O)NCc3nccs3)c(N)c2c(C)c1Cl`, 174 nM. The same measure, in the same setting: with `Cc1nc2sc(C(=O)NCc3ccccc3Cl)c(N)c2c(C)c1Cl` the figure was 154 nM. On to `Cc1cc(CNC(=O)c2sc3nc(C)c(Cl)c(C)c3c2N)ccn1`, for which the EC50 is 57 nM.

With `Cc1nc2sc(C(=O)NCc3ncccn3)c(N)c2c(C)c1Cl`, the EC50 was 1070 nM. Same read-out and setting: under `Cc1nc2sc(C(=O)NCC3CCCCC3)c(N)c2c(C)c1Cl` stands 1090 nM; under `Cc1nc2sc(C(=O)NCc3ccc4c(c3)OCO4)c(N)c2c(C)c1Cl`, 170 nM.

The same experiment, now with this note: PAM with EC20 ACh, at 30 µM (top of the series).
Regarding `CCOc1ccc(NC(=O)c2sc3nc(C)c(Cl)c(C)c3c2N)cc1`, the “percent ACh max response” value was “inactive”. On the same count and under the same terms, under `COc1ccc(NC(=O)c2sc3nc(C)c(Cl)c(C)c3c2N)cc1` stands 45.2.

As for `Cc1nc2sc(C(=O)Nc3ccccc3N(C)C)c(N)c2c(C)c1Cl`, the “percent ACh max response” value was “inactive”. Regarding `Cc1nc2sc(C(=O)NCCc3cccnc3)c(N)c2c(C)c1Cl`, the “percent ACh max response” value was “inactive”.

The experiment is the same for the next values; noted with them: PAM with EC20 ACh, at 36.9 µM (top of the series).
As for `Cc1nc2sc(C(=O)NCc3ccc(Cl)cc3)c(N)c2c(C)c1Cl`, the percent ACh max response is 32.3.

Turning to `Cc1nc2sc(C(=O)NCc3ccc(F)c(F)c3)c(N)c2c(C)c1Cl`, the percent ACh max response was 31.6.

The record behind these values is PubChem BioAssay AID588743 (Vanderbilt Specialized Chemistry Center, 2011).
